Data published in ChEMBL document CHEMBL1144886, “Structure-based design, synthesis, and antimicrobial activity of indazole-derived SAH/MTA nucleosidase inhibitors” (J Med Chem, 2003).
≈ marks a conversion by molar mass, not a printed value.

Experiments:
[1] = target: 5'-methylthioadenosine/S-adenosylhomocysteine nucleosidase (Escherichia coli O157:H7, UniProt P0AF14); assay: Inhibition of Escherichia coli S-adenosyl homocysteine/methylthioadenosine nucleosidase (MTA/SAH nucleosidase)
Summary of the method: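 Recombinant His-tagged E. coli enzyme (IPTG-induced in E. coli, IMAC-purified), 50 pM, incubated 10 min at room temperature with 2.5 μM MTA and inhibitor at 0.005–100 μM; 200 μL final volume. Reaction stopped with TFA. Remaining MTA quantified by RP-HPLC (C8) peak integration, and turnover plotted for IC50. Ki derived using Km 1.0 μM for MTA.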

Neisseria meningitidis = assay: Minimum inhibitory concentration against Neisseria meningitidis; type: functional
Streptococcus pyogenes = assay: Minimum inhibitory concentration against Streptococcus pyogenes; type: functional
Streptococcus pneumoniae = assay: Minimum inhibitory concentration against Streptococcus pneumoniae; type: functional

5'-methylthioadenosine/S-adenosylhomocysteine nucleosidase, sequence (P0AF14 whole entry): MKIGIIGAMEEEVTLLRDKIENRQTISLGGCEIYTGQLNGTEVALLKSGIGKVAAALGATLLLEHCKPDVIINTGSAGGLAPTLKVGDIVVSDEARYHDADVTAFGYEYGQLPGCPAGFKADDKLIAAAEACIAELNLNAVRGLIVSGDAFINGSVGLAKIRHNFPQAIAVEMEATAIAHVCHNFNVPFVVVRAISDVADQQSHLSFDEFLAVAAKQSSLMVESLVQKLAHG

Row | SMILES | Ki [1] [nM] | MIC (Neisseria meningitidis) [µM] | MIC (Streptococcus pyogenes) [µM] | MIC (Streptococcus pneumoniae) [µM]
1 | CC(C)CNc1cc(NS(=O)(=O)c2cccc(-c3cccc(CCO)c3)c2)cc2c(Cl)[nH]nc12 | 25 | – | – | –
2 | Cc1n[nH]c2ccc(NS(=O)(=O)c3ccc(Cl)cc3)cc12 | 4000 | – | – | –
3 | CN(C)c1cccc2c(S(=O)(=O)Nc3ccc4c[nH]nc4c3)cccc12 | 1000 | – | – | –
4 | Cc1n[nH]c2c(NCC(C)C)cc(NS(=O)(=O)c3cccc(-c4ccccc4)c3)cc12 | 498 | – | – | –
5 | Cc1nccc(-c2cccc(S(=O)(=O)Nc3cc(NCC(C)C)c4[nH]nc(C)c4c3)c2)n1 | 191 | – | – | –
6 | O=S(=O)(Nc1cc(NCc2ccccc2)c2[nH]nc(Cl)c2c1)c1ccc(Cl)cc1 | 1800 | – | – | –
7 | Cc1nccc(-c2cccc(S(=O)(=O)Nc3cc(NCC(C)C)c4n[nH]c(Cl)c4c3)c2)n1 | 36 | – | – | –
8 | CN(C)c1cccc2c(S(=O)(=O)Nc3ccc4[nH]ncc4c3)cccc12 | 2800 | – | – | –
9 | CSc1cccc(-c2cccc(S(=O)(=O)Nc3cc(NCC(C)C)c4[nH]nc(Cl)c4c3)c2)c1 | 17 | – | – | –
10 | Cc1cc(-c2cccc(S(=O)(=O)Nc3cc(NCC(C)C)c4n[nH]c(Cl)c4c3)c2)ccc1Cl | 3.9 | 7.5 (≈ 3.78 µg/mL) | 7.5 (≈ 3.78 µg/mL) | 7.5 (≈ 3.78 µg/mL)
11 | Cc1cc(-c2cccc(S(=O)(=O)Nc3cc(NCC(C)C)c4n[nH]c(Cl)c4c3)c2)ccc1F | 14.6 | – | – | –
12 | CC(C)CNc1cc(NS(=O)(=O)c2cccc(-c3ccc(Cl)c(Cl)c3)c2)cc2c(Cl)[nH]nc12 | 1.6 | 1.88 (≈ 0.982 µg/mL) | 7.5 (≈ 3.93 µg/mL) | 7.5 (≈ 3.93 µg/mL)
13 | O=S(=O)(Nc1cc(NCCc2ccccc2)c2[nH]nc(Cl)c2c1)c1ccc(Cl)cc1 | 2300 | – | – | –
14 | O=S(=O)(Nc1cc(NCC2CC2)c2[nH]nc(Cl)c2c1)c1ccc(Cl)cc1 | 500 | – | – | –
15 | CC(C)CNc1cc(NS(=O)(=O)c2cccc(-c3ccncc3)c2)cc2c(Cl)[nH]nc12 | 52 | 10 (≈ 4.56 µg/mL) | > 20 | –
16 | Cc1cccc(-c2cccc(S(=O)(=O)Nc3cc(NCC(C)C)c4n[nH]c(Cl)c4c3)c2)c1 | 36 | – | – | –
17 | CC(C)CNc1cc(NS(=O)(=O)c2cccc(-c3ccc(Cl)cc3)c2)cc2c(Cl)[nH]nc12 | 12.5 | 2.5 (≈ 1.22 µg/mL) | 1.25 (≈ 0.612 µg/mL) | 2.5 (≈ 1.22 µg/mL)
18 | CC(C)CNc1cc(NS(=O)(=O)c2cccc(-c3cnc4ccccc4c3)c2)cc2c(Cl)[nH]nc12 | 10.8 | – | – | –
19 | CCNc1cc(NS(=O)(=O)c2ccc(Cl)cc2)cc2c(Cl)[nH]nc12 | 2700 | – | – | –
20 | CC(C)(C)CCNc1cc(NS(=O)(=O)c2ccc(Cl)cc2)cc2c(Cl)[nH]nc12 | 6500 | – | – | –

Row | SMILES | Ki [1] [nM] | MIC (Neisseria meningitidis) [µM] | MIC (Streptococcus pyogenes) [µM] | MIC (Streptococcus pneumoniae) [µM]
21 | Cc1n[nH]c2c(NCC(C)C)cc(NS(=O)(=O)c3cccc(-c4ccncc4)c3)cc12 | 240 | – | – | –
22 | Cc1n[nH]c2c(NCC(C)C)cc(NS(=O)(=O)c3cccc(-c4cccc(C(F)(F)F)c4)c3)cc12 | 20 | 20 (≈ 10.1 µg/mL) | > 20 | –
23 | CC(C)CNc1cc(NS(=O)(=O)c2cccc(-c3ccccc3)c2)cc2c(Cl)[nH]nc12 | 94 | 2.5 (≈ 1.14 µg/mL) | > 20 | –
24 | CC(C)CNc1cc(NS(=O)(=O)c2cccc(-c3ccc(F)c(F)c3)c2)cc2c(Cl)[nH]nc12 | 8.1 | – | – | –
25 | CC(=O)Nc1cc(NS(=O)(=O)c2ccc(Cl)cc2)cc2c(Cl)[nH]nc12 | 11000 | 5 (≈ 2 µg/mL) | 7.5 (≈ 2.99 µg/mL) | 5 (≈ 2 µg/mL)
26 | CN(C)c1cccc2c(S(=O)(=O)Nc3ccc4[nH]nc(Cl)c4c3)cccc12 | 22000 | – | – | –
27 | Cc1cc(-c2cccc(S(=O)(=O)Nc3cc(NCC(C)C)c4n[nH]c(Cl)c4c3)c2)ccn1 | 28.5 | – | – | –
28 | CCc1cccc(-c2cccc(S(=O)(=O)Nc3cc(NCC(C)C)c4[nH]nc(C)c4c3)c2)c1 | 125 | – | – | –
29 | Cc1cccc(-c2cccc(S(=O)(=O)Nc3cc(NCC(C)C)c4[nH]nc(C)c4c3)c2)c1 | 100 | 20 (≈ 8.97 µg/mL) | > 20 | –
30 | Cc1n[nH]c2ccc(NS(=O)(=O)c3cccc4c(N(C)C)cccc34)cc12 | 64000 | – | – | –
31 | O=S(=O)(Nc1ccc2[nH]nc(Cl)c2c1)c1ccc(Cl)cc1 | 5200 | – | – | –
32 | CC(C)CNc1cc(NS(=O)(=O)c2ccc(Cl)cc2)cc2c(Cl)[nH]nc12 | 760 | 5 (≈ 2.07 µg/mL) | > 20 | –
33 | CC(C)CNc1cc(NS(=O)(=O)c2cccc(-c3ccc(F)c(Cl)c3)c2)cc2c(Cl)[nH]nc12 | 3.4 | 1.88 (≈ 0.951 µg/mL) | 3.75 (≈ 1.9 µg/mL) | 3.75 (≈ 1.9 µg/mL)
34 | CC(C)CNc1cc(NS(=O)(=O)c2cccc(-c3cccc(C(F)(F)F)c3)c2)cc2c(Cl)[nH]nc12 | 11 | – | – | –
35 | CC(C)=CCNc1cc(NS(=O)(=O)c2ccc(Cl)cc2)cc2c(Cl)[nH]nc12 | 2200 | – | – | –
36 | CC(C)CNc1cc(NS(=O)(=O)c2cccc(-c3ccc(C(F)(F)F)cc3)c2)cc2c(Cl)[nH]nc12 | 13 | 5 (≈ 2.61 µg/mL) | > 20 | –
37 | CC(C)CCNc1cc(NS(=O)(=O)c2ccc(Cl)cc2)cc2c(Cl)[nH]nc12 | 4900 | – | – | –
38 | O=S(=O)(Nc1ccc2c[nH]nc2c1)c1ccc(Cl)cc1 | 17000 | – | – | –
39 | CC(C)(C)CNc1cc(NS(=O)(=O)c2ccc(Cl)cc2)cc2c(Cl)[nH]nc12 | 1200 | – | – | –
40 | O=S(=O)(Nc1ccc2[nH]ncc2c1)c1ccc(Cl)cc1 | 27000 | – | – | –
